Screening results as filed in PubChem BioAssay.
The full list was thinned out, with hits kept by preference.
V-ATPase pHluor: regulators of yeast V-ATPase proton transport | AID 504577 | response, % at 10 µM | 350,000 tested, 0.37% active | S. cerevisiae, pHLuorin cytosolic pH fluorescence; in the data active = response mostly above about 7.3%, no sharp cut-off; inactive = mostly below about 5.4%; also: actives read high
UPR XBP1 act: activators of adaptive arm of unfolded protein response (XBP1) | CHO-XBP1 luciferase reporter, IRE1-XBP1 UPR activation, luminescence; percent of tunicamycin response, DMSO as zero | activation, % at 20 µM | 330,000 tested, 0.33% active;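 active = versus positive control, 20 µM dose yields 30% or more activation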
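Material: IRE1-XBP1 luciferase reporter CHO line / Quantity: one thousand reporter cells per well / Buffer or medium: F12 with 10% serum / Compound: 20 µM single concentration, DMSO 1% / Times: 6 h treatment, 37 °C / Detection: Steady-Glo luciferase glow luminescence, 10 min after reagent addition / Benchmarks: tunicamycin high, DMSO low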
UPR CHOP act: activators of apoptotic arm of unfolded protein response (CHOP); CHO-CHOP luciferase reporter, UPR activation, luminescence; percent of tunicamycin response over DMSO baseline; 330,000 tested, 0.34% active; activation, % at 10 µM; AID 449763;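 active = at 10 µM dose, activation of 40% or more, normalized to positive control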
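assay system = CHO CHOP reporter cells | amount = 500 CHO-CHOP cells per well | buffer or medium = F12 with 10% FBS | incubation = 16-18 h cell attachment, then 6 h compound exposure, 37 °C | detection = luminescence read with Steady-Glo | read-out = percent activation relative to tunicamycin control | controls = tunicamycin high control, DMSO low control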
CHOP inh: inhibitors of CHOP induction in ER stress response | 220,000 tested, 3.8% active | inhibition, % at 10 µM | CHO-K1 CHOP-promoter luciferase, tunicamycin-induced, 15-18 h | AID 2732;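 active = compounds that reduced the stress-induced luciferase reporter signal by more than about 70% of percent inhibition, limit read from the data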
TbMetRS inhib: Trypanosoma brucei MetRS inhibition | purified T. brucei MetRS, ATP depletion, Kinase-Glo luminescence | inhibition, % at 11.9 µM | 360,000 tested, 0.4% active | AID 624268;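 active = inhibition above a per-plate cutoff of the control wells' mean inhibition plus 3 SD, cut at about 5.5% in these data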
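Dosing: 11.9 µM single point; system: parasite MetRS enzyme; technique: luminescence of leftover ATP; times: 15 min enzyme-compound preincubation, 2 h reaction, 10 min detection, 25 °C; replicates: each compound tested once; read-out basis: percent inhibition relative to median high and low control wells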
UPR XBP1 confirm: confirmation of adaptive unfolded protein response (XBP1) activators | shares compounds with UPR XBP1 act | activation, % at 20 µM | 1,000 tested, 63% active | AID 485299 | CHO-XBP1 IRE1-XBP1 luciferase reporter, luminescence;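 active = reporter signal at least 30% of the positive control's activation in two or more of four replicate wells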
Each line names hits and unclear results; the compound was inactive in the other large screens (follow-up assays come after a bar, where shown).

CCOc1ccccc1NC(=O)Cn1c(=O)n(-c2ccccc2)c(=O)c2oc3ccccc3c21	UPR XBP1 act 65 | UPR XBP1 confirm 94
CCN1C(=O)CC(C(=O)Nc2ccc(F)cc2)SC1=Nc1ccc2c(c1)OCO2 (stereo not drawn)	none
c1ccc(-c2cc(N3CCCCC3)nc(-c3ccccc3)n2)cc1	none
O=C(N/N=C/c1ccccc1Cl)c1[nH]c2ccc(Br)cc2c1-c1ccccc1	UPR XBP1 act 50 | UPR XBP1 confirm 59
Cc1ccc(C(=O)N2N=C(c3ccc(Br)cc3)CC2c2ccccc2O)cc1 (stereo not drawn)	UPR XBP1 act 40 (no result: CHOP inh) | UPR XBP1 confirm 41
c1cc(SC2CCCCC2)cc(-c2nc3cnccn3c2NC2CCCCC2)c1	UPR XBP1 act 196 (no result: CHOP inh) | UPR XBP1 confirm 171
CCCCC1CCC(C(=O)N(CC(C)C)c2c(N)n(CCCC)c(=O)[nH]c2=O)CC1 (stereo not drawn)	UPR XBP1 act 39 (no result: CHOP inh) | UPR XBP1 confirm 38
CCOC(=O)c1cc(-c2cccc(C(F)(F)F)c2)nc2nc(SC)[nH]c(=O)c12	none
FC(F)(F)c1cc(-c2ccccc2)nc(N2CCCCC2)n1	none
COc1cccc(NC(=O)CN(C)C(=O)CSc2ccc3c(c2)OCCO3)c1	none (no result: CHOP inh)
CC1CCCN(S(=O)(=O)c2ccc(C(=O)NC(C)c3ccccc3)cc2)C1 (stereo not drawn)	none (no result: CHOP inh)
Cc1c(NS(=O)(=O)c2cccs2)cccc1-c1nc2cccnc2s1	none
COc1cc(NC2CCCCC2O)c2nc(-c3ccc(Cl)cc3)ccc2c1 (stereo not drawn)	UPR XBP1 act 31 | UPR XBP1 confirm inactive
O=c1onc2n1-c1cc(Br)ccc1OC2	none (no result: V-ATPase pHluor, UPR XBP1 act, UPR CHOP act, TbMetRS inhib)
CCC(C)n1c(NC(=O)c2ccccc2)c(C#N)c2nc3ccccc3nc21 (stereo not drawn)	UPR XBP1 act 63 (no result: CHOP inh) | UPR XBP1 confirm inactive
CCOc1ccc(NC(=O)CC(=O)Nc2ccc(OCC)cc2)cc1	none (no result: CHOP inh)
O=C(N=Nc1c(O)n(C2OC(=O)c3ccccc32)c2ccccc12)c1ccc(O)cc1 (stereo not drawn)	UPR XBP1 act 105, CHOP inh 78 | UPR XBP1 confirm inactive
COc1ccc(-c2sc3ccccc3c2-c2ccc(OCCN(C)C)cc2)cc1	UPR XBP1 act 44 (no result: CHOP inh) | UPR XBP1 confirm 58
Oc1ccc(-c2nc3ccc4ccccc4c3c3c2CCC3)cc1O	UPR XBP1 act 31 | UPR XBP1 confirm 51
Cn1cccc1Cc1nnc(SCC(=O)Nc2nc3ccccc3s2)n1CCc1ccccc1	UPR XBP1 act 30, CHOP inh 95 | UPR XBP1 confirm inactive
CCOC(=O)C1C(=O)NC(N2CCN(Cc3ccccc3)CC2)=NC1c1ccco1 (stereo not drawn)	none
O=C(N/N=C/c1ccc(Cl)cc1)c1sccc1OCc1ccc(F)cc1	UPR XBP1 act 50 | UPR XBP1 confirm 55
O=S(=O)(NCCS(=O)(=O)N1CCN(c2ccc(F)cc2)CC1)c1ccc(F)cc1	none (no result: UPR XBP1 act, UPR CHOP act, CHOP inh)
Cc1ccc(CNC(=O)CN(C(=O)C2(C)CC(=O)N=C3C=CC=CN32)c2cccc(C)c2C)cc1 (stereo not drawn)	none (no result: CHOP inh)
COc1ccc(/C=N/Nc2nc(-c3cccnc3)nc3ccccc23)c(OC)c1	UPR XBP1 act 37 | UPR XBP1 confirm inactive
Cc1nn(Cc2ccccc2Cl)c(Cl)c1/C=C/C(=O)OCC(=O)NC(N)=O	none
COc1ccc(C(=O)Oc2cc3c4c(c2)C(C)=CC(C)(C)N4C(=O)C3=O)cc1OC	UPR XBP1 act 65 | UPR XBP1 confirm 31
C#CCn1c(=NC(=O)c2ccc(Br)s2)sc2cccc(OC)c21	UPR XBP1 act 73 | UPR XBP1 confirm 73
O=C(COC(=O)COc1ccc(Br)cc1)NNC(=O)c1ccccc1	none (no result: CHOP inh)
Cn1c(Cl)cnc1C1CC(=O)c2cc(Cl)ccc2O1 (stereo not drawn)	UPR XBP1 act 77 | UPR XBP1 confirm 130
CC(C)(C)C(=O)NC(=S)NNC(=O)c1sc2ccccc2c1Cl	UPR XBP1 act 35, CHOP inh 110 | UPR XBP1 confirm 31
CCCS(=O)(=O)NC(=O)C1(C)CCCN(C(=O)c2cccc(C(F)(F)F)c2)C1 (stereo not drawn)	none (no result: V-ATPase pHluor, UPR XBP1 act, UPR CHOP act, CHOP inh)
Cc1ccc(C)c(S(=O)(=O)NCC(=O)Nc2sc3c(c2C(N)=O)CCC(C)C3)c1 (stereo not drawn)	UPR XBP1 act 32 | UPR XBP1 confirm inactive
CCCN1CCc2c(sc(NC(=O)c3ccc(S(=O)(=O)N(C)c4ccccc4)cc3)c2C(N)=O)C1	UPR XBP1 act 40 (no result: CHOP inh) | UPR XBP1 confirm inactive
N#C/C(=C/c1ccc(N2CCCC2)c([N+](=O)[O-])c1)c1nc2ccccc2[nH]1	UPR XBP1 act 131, CHOP inh 78 | UPR XBP1 confirm 87
CCOC(=O)C1=CCN(S(=O)(=O)c2ccc(C)cc2)C1c1cccc(F)c1 (stereo not drawn)	none (no result: V-ATPase pHluor, UPR XBP1 act, UPR CHOP act, CHOP inh)
CCN(CC)CCNC(=O)c1ccc(NC(=O)c2ccccc2-c2ccc(C(F)(F)F)cc2)cc1	none (no result: CHOP inh)
CC1([N+](=O)[O-])COC2(OC1)C(=O)Nc1ccccc12 (stereo not drawn)	none (no result: CHOP inh)
CCCCNS(=O)(=O)c1cccc(NC(=O)[C@@H]2O[C@H](CO)[C@H](O)[C@H](O)[C@H]2O)c1	none (no result: V-ATPase pHluor, UPR XBP1 act, UPR CHOP act, CHOP inh)
NC1=NC[C@@H](CC2CCCCC2)N1CCc1cc(C(F)(F)F)cc(C(F)(F)F)c1	UPR XBP1 act 49 (no result: CHOP inh) | UPR XBP1 confirm 55
CCc1nccn1-c1cc(C(C)(C)C)nc2c(-c3ccc(Cl)cc3)cnn12	none
CSC1=NC(C)(C)C=C(/C=C/c2ccc(Cl)cc2)N1	UPR XBP1 act 35 | UPR XBP1 confirm 45
Cc1ccc([C@H]2C(C(=O)O)=CCN2S(=O)(=O)c2ccc(C)cc2)cc1	none (no result: V-ATPase pHluor, UPR XBP1 act, UPR CHOP act, CHOP inh)
Cc1ccc2nc(/C(C#N)=C/c3ccc(O)c(O)c3)[nH]c2c1	UPR XBP1 act 43 (no result: CHOP inh) | UPR XBP1 confirm 33
Cn1c(CNC(=O)c2ccco2)nnc1SCC(=O)Nc1c(F)cc(F)cc1Br	none
O=S(=O)(NCc1cccs1)c1ccc(Br)cc1	none (no result: CHOP inh)
COc1ccc(-c2cc(C(=O)Nc3c(C)nn(Cc4ccc(Cl)cc4)c3C)no2)cc1	UPR XBP1 act 49, CHOP inh 81 | UPR XBP1 confirm inactive
CN(Cc1cn(Cc2ccc(F)cc2)nn1)C1CN(Cc2cn(Cc3ccc(F)cc3)nn2)S(=O)(=O)C1 (stereo not drawn)	none (no result: V-ATPase pHluor, UPR XBP1 act, UPR CHOP act, CHOP inh)
CCOc1ccccc1N1CCN(C(=O)C2=CC=CN3CCS(=O)(=O)N=C23)CC1	none (no result: CHOP inh)
O=[N+]([O-])c1nn(-c2ccc3c(c2)OCCO3)n(O)c1=NC1CCCC1	none
Cc1ccc(C(=O)OCC(=O)Nc2ccccc2)cc1NC(=O)c1ccco1	none
CC(/C=C/c1ccc(N(C)C)cc1)=N\N=C1\NC(=O)CC(C(=O)Nc2ccccc2)S1 (stereo not drawn)	none
CC1CCCN(c2ccc(C(=O)NCc3cccs3)cn2)C1 (stereo not drawn)	UPR XBP1 act 38 | UPR XBP1 confirm 32
Cc1ccc(C(=O)Nc2cc(S(=O)(=O)N3CCOCC3)ccc2N2CCCC2)cc1	UPR XBP1 act 35 (no result: CHOP inh) | UPR XBP1 confirm 38
O=C(CN1CCN(C/C=C/c2ccccc2)CC1)NCc1ccccc1	none
